{
  "source": "paper PMC7337098",
  "about": "(Cell reports, 2020)",
  "key": {"[1]": {"tested_on": "P2XR in cerebellar granule cells", "type": "cell-based, mouse", "conditions": "TNP-ATP 10 μM co-applied with ATP; untreated 23.55 ± 6.96 pA; n = 3"}, "P2X3R and P2X2R": {"tested_on": "P2X3R and P2X2R", "experiment": "Calcium FLIPR assay, HEK cells stably expressing both P2X3R and P2X2R", "type": "cell-based, human", "conditions": "read-out: α,β-MeATP EC50, HEK cell lines stably expressing both P2X3R and P2X2R"}, "P2X4R": {"molecular_target": "T1, P2X4R (Homo sapiens, UniProt Q99571)", "T1 sequence (Q99571 1-388)": "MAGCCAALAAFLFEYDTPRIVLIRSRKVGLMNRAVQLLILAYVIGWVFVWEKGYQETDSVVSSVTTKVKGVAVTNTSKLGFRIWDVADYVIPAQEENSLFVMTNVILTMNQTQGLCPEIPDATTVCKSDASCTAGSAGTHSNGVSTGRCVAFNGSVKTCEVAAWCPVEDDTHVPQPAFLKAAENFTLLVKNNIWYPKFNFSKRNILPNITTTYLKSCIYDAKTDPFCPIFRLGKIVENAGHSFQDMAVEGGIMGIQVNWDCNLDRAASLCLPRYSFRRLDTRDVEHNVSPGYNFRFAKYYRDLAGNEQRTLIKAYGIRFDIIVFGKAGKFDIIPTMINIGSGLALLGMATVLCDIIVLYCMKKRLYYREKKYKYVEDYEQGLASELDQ", "type": "cell-based", "conditions": "P2X4R alone; 10 μM ivermectin pre-applied 10 s; ATP 1.3 μM; n = 7", "summary_of_the_method": "(§1)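 Xenopus oocytes (surgically harvested, collagenase-treated) co-injected with 25 pg P2X4R cRNA plus 2 ng TMEM163 cRNA, or 2 ng Neto2 cRNA as the control. TEVC at Vh −30 mV, room temperature, in 90 mM NaCl, 1 mM KCl, 2 mM CaCl2, 10 mM HEPES pH 7.4. […] Mean ± SEM; Student's t test.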"}, "P2X4R with TMEM163": {"molecular_target": "T2, P2X4R with TMEM163 (Homo sapiens, UniProt Q99571)", "T2 sequence (Q99571 1-388)": "T1 sequence (Q99571 1-388)", "type": "cell-based", "conditions": "10 μM ivermectin pre-applied 10 s, ATP 1.3 μM, n = 7", "summary_of_the_method": "as §1"}, "P2X3R [2]": {"molecular_target": "T3, P2X3R (Homo sapiens, UniProt P56373)", "T3 sequence (P56373 1-397)": "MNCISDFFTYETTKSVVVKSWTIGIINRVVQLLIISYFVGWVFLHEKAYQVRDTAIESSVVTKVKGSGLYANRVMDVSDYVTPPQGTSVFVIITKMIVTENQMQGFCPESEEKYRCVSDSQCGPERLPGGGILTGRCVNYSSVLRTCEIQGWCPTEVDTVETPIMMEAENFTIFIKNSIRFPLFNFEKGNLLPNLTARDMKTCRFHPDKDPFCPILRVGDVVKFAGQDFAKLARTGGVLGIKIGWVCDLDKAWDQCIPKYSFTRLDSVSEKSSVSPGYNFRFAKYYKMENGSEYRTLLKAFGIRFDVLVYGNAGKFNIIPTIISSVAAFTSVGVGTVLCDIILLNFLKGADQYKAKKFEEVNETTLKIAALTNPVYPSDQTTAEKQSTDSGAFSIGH", "experiment": "Calcium FLIPR ATP dose response, P2X3R-stable HEK cells transfected with pcDNA3", "type": "cell-based"}, "P2X3R with TMEM163 [3]": {"molecular_target": "T4, P2X3R with TMEM163 (Homo sapiens, UniProt P56373)", "T4 sequence (P56373 1-397)": "T3 sequence (P56373 1-397)", "T4 sequence (Q8TC26 1-289 partner)": "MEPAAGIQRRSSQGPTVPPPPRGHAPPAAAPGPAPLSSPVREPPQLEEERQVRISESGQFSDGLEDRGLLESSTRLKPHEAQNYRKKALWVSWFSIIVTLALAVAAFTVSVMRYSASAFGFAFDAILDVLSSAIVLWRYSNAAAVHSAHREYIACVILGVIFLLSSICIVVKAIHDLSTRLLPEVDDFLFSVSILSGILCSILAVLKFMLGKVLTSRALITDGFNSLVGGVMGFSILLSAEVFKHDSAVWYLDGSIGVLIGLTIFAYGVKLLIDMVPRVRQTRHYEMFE", "experiment": "Calcium FLIPR ATP dose response, P2X3R-stable HEK cells transfected with TMEM163", "type": "cell-based"}, "P2X3R [4]": {"molecular_target": "T3, P2X3R", "type": "cell-based"}, "P2X3R with TMEM163 [5]": {"molecular_target": "T4, P2X3R with TMEM163", "type": "cell-based"}, "P2X3R [6]": {"molecular_target": "T3, P2X3R", "type": "cell-based", "conditions": "100 μM ATP, outside-out patch"}, "P2X3R with TMEM163 [7]": {"molecular_target": "T4, P2X3R with TMEM163", "type": "cell-based", "conditions": "100 μM ATP, outside-out patch"}, "P2XRs in DRG neurons": {"tested_on": "P2XRs in DRG neurons", "experiment": "Whole-cell recording of ATP-evoked currents, primary DRG neurons from WT mice", "type": "cell-based", "conditions": "Mus musculus, DRG neuron, read-out: ATP EC50"}, "[8]": {"tested_on": "P2XRs in TMEM163 KO DRG neurons", "type": "cell-based", "conditions": "Mus musculus, DRG neuron, read-out: ATP EC50"}, "WT mice": {"tested_on": "WT mice", "experiment": "ATP-evoked freezing behavior after hind paw injection", "type": "in vivo, mouse", "conditions": "3 μmol ATP into hind paw, 4 min after injection, saline 6.7 ± 3.2 s"}, "[9]": {"tested_on": "endogenous P2 receptors in HEK cells", "experiment": "Calcium FLIPR response of HEK cells", "type": "cell-based, human", "conditions": "untransfected (Mock) HEK cells"}},
  "note": "Counter-ions that a name gives are not always drawn. Like-named read-outs stand apart in the source and are kept apart here.",
  "data": [
    {"compound": "Nc1ncnc2c1ncn2[C@@H]1O[C@H](COP(=O)(O)OP(=O)(O)OP(=O)(O)O)[C@H]2OC3(O[C@H]21)C([N+](=O)[O-])=CC(=[N+]([O-])[O-])C=C3[N+](=O)[O-]", "note": "(some centres unmarked) [TNP-ATP, TNP-ATP triethylammonium salt]", "values": [
      {"measurement": "ATP-evoked current", "setting": "[1]", "result": "0.53 ± 0.25", "unit": "pA"}
    ]},
    {"compound": "Nc1ncnc2c1ncn2[C@@H]1O[C@H](COP(=O)(O)CP(=O)(O)OP(=O)(O)O)[C@@H](O)[C@H]1O", "note": "[α,β-MeATP, α, β-Methyleneadenosine 5′-triphosphate lithium salt]", "values": [
      {"measurement": "EC50", "setting": "P2X3R and P2X2R", "result": "656 ± 88.7", "unit": "nM"}
    ]},
    {"compound": "ivermectin", "values": [
      {"measurement": "potentiation of ATP-evoked currents (ratio with and without ivermectin)", "setting": "P2X4R", "result": "3.7 ± 0.5", "unit": "times"},
      {"measurement": "potentiation of ATP-evoked currents (ratio with and without ivermectin)", "setting": "P2X4R with TMEM163", "result": "1.9 ± 0.2", "unit": "times"}
    ]},
    {"compound": "Nc1ncnc2c1ncn2[C@@H]1O[C@H](COP(=O)([O-])OP(=O)([O-])OP(=O)([O-])[O-])[C@@H](O)[C@H]1O.[Mg+2].[Mg+2]", "note": "[ATP, Adenosine 5′-triphosphate magnesium salt]", "values": [
      {"measurement": "Hill coefficient", "setting": "P2X3R [2]", "result": "0.99 ± 0.03"},
      {"measurement": "EC50", "setting": "P2X3R with TMEM163 [3]", "result": "1270 ± 110", "unit": "nM"},
      {"measurement": "Hill coefficient", "setting": "P2X3R with TMEM163 [3]; P2X3R with TMEM163, ATP calcium FLIPR dose response", "result": "0.73 ± 0.04"},
      {"measurement": "EC50", "setting": "P2X3R [4]", "result": "1300 ± 230", "unit": "nM"},
      {"measurement": "Hill coefficient", "setting": "P2X3R [4]; P2X3R, ATP TEVC dose response", "result": "1.04 ± 0.14"},
      {"measurement": "EC50", "setting": "P2X3R with TMEM163 [5]; ATP EC50, 25 pg P2X3R with 2 ng TMEM163, TEVC, 20-min interval", "result": "261 ± 27.2", "unit": "nM"},
      {"measurement": "Hill coefficient", "setting": "P2X3R with TMEM163 [5]; P2X3R with TMEM163, ATP TEVC dose response", "result": "0.98 ± 0.15"},
      {"measurement": "mean rise time of ATP-evoked currents", "setting": "P2X3R [6]", "result": "0.43 ± 0.042", "unit": "ms"},
      {"measurement": "mean rise time of ATP-evoked currents", "setting": "P2X3R with TMEM163 [7]", "result": "0.50 ± 0.061", "unit": "ms"},
      {"measurement": "EC50", "setting": "P2XRs in DRG neurons", "result": "5.92 ± 1.17", "unit": "µM"},
      {"measurement": "EC50", "setting": "[8]", "result": "31 ± 15.1", "unit": "µM"},
      {"measurement": "mean cumulative duration of freezing behaviors", "setting": "WT mice", "result": "74 ± 7.1", "unit": "s"},
      {"measurement": "ATP concentrations at which HEK cells (Mock) responded", "setting": "[9]", "result": "above 1 μM"}
    ]}
  ]
}
